This is an account of results in ChEMBL document CHEMBL1250505, “Synthesis and biological property of some novel 1,3,4-oxadiazoles” (2010).

The structures appear in SMILES notation.

What all share (assay type): functional
Assay [1] concerns Pseudomonas aeruginosa. Briefly: Antibacterial activity against Pseudomonas aeruginosa at 50 ug/ml after 24 to 48 hrs by cup-plate method. Conditions: read-out: IZ. Put shortly:
(§1)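 Sterile nutrient agar cooled to […] and seeded with 18-24 h sub-cultures, then poured at about 45-50 mL per dish. Wells cut with a 6 mm sterile cork borer and filled with 0.1 mL of each of two test dilutions. Plates incubated inverted at 37 °C for 24–48 h; inhibition zone diameters measured in mm. Streptomycin and procaine penicillin served as standards.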

Assay [2] relates to Pseudomonas aeruginosa. Nature of the assay: Antibacterial activity against Pseudomonas aeruginosa at 100 ug/ml after 24 to 48 hrs by cup-plate method. Conditions: read-out: IZ. In outline: as §1
For assay [3], the system named is Mus musculus. Nature of the assay: Analgesic activity in albino mouse assessed as paw licking latency at 100 mg/kg after 4 hrs by Eddy's hot plate method. Put shortly: (§2)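 Albino mice of either sex, fasted 24 h, 6 per group. Compounds given at 100 mg/kg; control group received 2% acacia suspension, standard group pentazocine 35 mg/kg. Hot plate held at 55 ± 1 °C. Reaction time is the time to lick a hind paw or leap off the plate, recorded at 0, 30, 60, 120 and 240 min after dosing.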
(In general: In hot-plate and tail-flick tests a longer latency is read as antinociception.)

Assay [4] relates to Escherichia coli. Briefly: Antibacterial activity against Escherichia coli at 100 ug/ml after 24 to 48 hrs by cup-plate method. Conditions: read-out: IZ. Put shortly:
as §1

For assay [5], the system named is Bacillus subtilis. Nature of the assay: Antibacterial activity against Bacillus subtilis at 50 ug/ml after 24 to 48 hrs by cup-plate method. Conditions: read-out: IZ. In outline: as §1
The subject of assay [6] is Mus musculus. Nature of the assay: Analgesic activity in albino mouse assessed as paw licking latency at 100 mg/kg after 2 hrs by Eddy's hot plate method. In outline: as §2
Assay [7] has as its system Mus musculus. Nature of the assay: Analgesic activity in albino mouse assessed as paw licking latency at 100 mg/kg after 1 hr by Eddy's hot plate method. In outline: as §2
In assay [8] the test system is Staphylococcus aureus. Nature of the assay: Antibacterial activity against Staphylococcus aureus at 100 ug/ml after 24 to 48 hrs by cup-plate method. Conditions: read-out: IZ. Put shortly:
as §1

Assay [9] deals with Bacillus subtilis. Nature of the assay: Antibacterial activity against Bacillus subtilis at 100 ug/ml after 24 to 48 hrs by cup-plate method. Conditions: read-out: IZ. Put shortly: as §1
Assay [10] deals with Mus musculus. Briefly: Analgesic activity in albino mouse assessed as paw licking latency at 100 mg/kg after 0.5 hrs by Eddy's hot plate method. Put shortly:
as §2

Assay [11] deals with Escherichia coli. Briefly: Antibacterial activity against Escherichia coli at 50 ug/ml after 24 to 48 hrs by cup-plate method. Conditions: read-out: IZ. In outline:
as §1

The test system of assay [12] is Staphylococcus aureus. Briefly: Antibacterial activity against Staphylococcus aureus at 50 ug/ml after 24 to 48 hrs by cup-plate method. Conditions: read-out: IZ. Put shortly:
as §1

On to `COc1ccccc1-c1cccc(-c2n[nH]c(=S)o2)c1`, for which the zone of inhibition at 50 µg/mL in assay [1] came to 11 mm; in assay [5], 10 mm; in [11], 12 mm; in assay [12], 11 mm. The zone of inhibition at 100 µg/mL turned out to be 18 mm in assay [2], 18 mm in assay [4], 18 mm in assay [8] and 21 mm in assay [9]. For the same compound, the Time in assay [3] worked out at 6.28 s; in assay [6], 7.61 s; in [7], 5.84 s; in assay [10], 4.94 s.

Consider `Fc1ccccc1-c1cccc(-c2n[nH]c(=S)o2)c1`, for which the zone of inhibition at 50 µg/mL in assay [1] stood at 18 mm; in assay [5] it was 12 mm; in [11] it was 15 mm; in [12], 15 mm. In addition, the zone of inhibition at 100 µg/mL was determined as 21 mm in [2], 19 mm in [4], 20 mm in assay [8] and 19 mm in assay [9]. Also, the Time in assay [3] was 5.04 s; in assay [6], 5.38 s; in assay [7] it was 5.24 s; in [10], 4.99 s.

Regarding `COc1ccc(F)cc1-c1cccc(-c2n[nH]c(=S)o2)c1`, the zone of inhibition at 50 µg/mL in [1] came to 14 mm; in assay [5] it was 12 mm; in assay [11], 8 mm; in [12] it was 12 mm. Also, the zone of inhibition at 100 µg/mL in assay [2] came to 19 mm; in assay [4] it was 20 mm; in assay [8], 17 mm; in assay [9] it was 19 mm. For the same compound, the Time is reported as 6.35 s in assay [3], 8.41 s in assay [6], 5.74 s in assay [7] and 5.22 s in assay [10].
